According to ChEMBL document CHEMBL5678814, “Novel Mps1 Kinase Inhibitors with Potent Antitumor Activity” (Mol Cancer Ther, 2016):

Legend:
Caov-3 cell line = assay: Antiproliferative activity against human Caov-3 cell line assessed as cell growth inhibition incubated for 96 hrs by crystal violet staining; details: Caov-3, 96 h
[1] = Tmax in male Wistar rat plasma at 0.5 mg/kg, po measured after 24 hrs by LC/-MS/MS analysis; format: ADME, organism-based
In short: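 Male Wistar rats given 0.5 mg/kg orally. Plasma collected from 8 min to 24 h, precipitated with ice-cold acetonitrile (1:5), and analysed by LC/MS-MS. Cmax and Tmax read directly from concentration–time profiles.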

[2] = Antiproliferative activity against human HeLa-MaTu cells assessed as cell growth inhibition incubated for 96 hrs by crystal violet staining
HT-29 = assay: Antiproliferative activity against human HT-29 cells assessed as cell growth inhibition incubated for 96 hrs by crystal violet staining; details: HT-29, 96 h
A-375 = assay: Antiproliferative activity against human A-375 cells assessed as cell growth inhibition incubated for 96 hrs by crystal violet staining; details: A-375, 96 h
SiHa = assay: Antiproliferative activity against human SiHa cells assessed as cell growth inhibition incubated for 96 hrs by crystal violet staining
[3] = molecular target: Mitogen-activated protein kinase kinase kinase kinase 1 (Homo sapiens, UniProt Q92918); assay: Binding affinity to HPK1 (unknown origin) assessed as dissociation constant
Mitogen-activated protein kinase kinase kinase kinase 1, sequence (Q92918 whole entry): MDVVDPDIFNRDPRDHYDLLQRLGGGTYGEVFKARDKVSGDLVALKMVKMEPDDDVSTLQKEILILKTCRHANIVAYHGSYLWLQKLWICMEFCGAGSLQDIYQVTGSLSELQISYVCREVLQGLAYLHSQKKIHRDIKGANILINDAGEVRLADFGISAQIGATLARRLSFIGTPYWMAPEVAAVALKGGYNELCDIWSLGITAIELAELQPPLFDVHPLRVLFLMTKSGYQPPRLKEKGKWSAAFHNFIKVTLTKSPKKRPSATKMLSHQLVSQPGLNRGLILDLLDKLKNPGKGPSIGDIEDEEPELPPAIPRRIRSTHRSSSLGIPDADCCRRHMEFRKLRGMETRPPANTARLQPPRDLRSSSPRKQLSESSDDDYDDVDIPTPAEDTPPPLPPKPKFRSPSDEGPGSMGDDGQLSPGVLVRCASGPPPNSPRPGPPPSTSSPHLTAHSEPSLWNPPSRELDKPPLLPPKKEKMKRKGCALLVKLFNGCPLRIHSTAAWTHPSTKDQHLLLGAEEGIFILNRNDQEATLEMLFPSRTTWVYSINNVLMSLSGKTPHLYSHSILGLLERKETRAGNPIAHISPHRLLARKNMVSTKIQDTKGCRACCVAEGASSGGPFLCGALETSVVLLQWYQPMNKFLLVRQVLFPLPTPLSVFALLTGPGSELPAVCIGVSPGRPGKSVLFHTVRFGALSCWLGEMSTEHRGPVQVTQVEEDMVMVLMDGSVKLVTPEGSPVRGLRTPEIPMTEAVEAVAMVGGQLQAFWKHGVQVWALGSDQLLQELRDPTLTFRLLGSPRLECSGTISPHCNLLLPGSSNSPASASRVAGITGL

[4] = Synergistic antitumor activity against human LU387 cells xenografted female athymic NMRI mouse model assessed as MTD at 1 mg/kg,po administered twice daily intermittent for 2 days on/5 days off in the presence of paclitaxel relative to control; format: functional; details: time 7 day
KU-19-19 = assay: Antiproliferative activity against human KU-19-19 cells assessed as cell growth inhibition incubated for 96 hrs by MTS assay; format: functional, cell-based; details: KU-19-19, 96 h
NCI-H647 = assay: Antiproliferative activity against human NCI-H647 cells assessed as cell growth inhibition incubated for 96 hrs by MTS assay; format: functional, cell-based; details: NCI-H647, 96 h
NCI-H1299 = assay: Antiproliferative activity against human NCI-H1299 cells assessed as cell growth inhibition incubated for 96 hrs by crystal violet staining; details: NCI-H1299, 96 h
FaDu = assay: Antiproliferative activity against human FaDu cells assessed as cell growth inhibition incubated for 96 hrs by crystal violet staining
SK-N-AS = assay: Antiproliferative activity against human SK-N-AS cells assessed as cell growth inhibition incubated for 96 hrs by crystal violet staining
Misshapen-like kinase 1 = Misshapen-like kinase 1 (Homo sapiens, UniProt Q8N4C8); assay: Binding affinity to MINK (unknown origin) assessed as dissociation constant
Misshapen-like kinase 1, sequence (Q8N4C8 whole entry): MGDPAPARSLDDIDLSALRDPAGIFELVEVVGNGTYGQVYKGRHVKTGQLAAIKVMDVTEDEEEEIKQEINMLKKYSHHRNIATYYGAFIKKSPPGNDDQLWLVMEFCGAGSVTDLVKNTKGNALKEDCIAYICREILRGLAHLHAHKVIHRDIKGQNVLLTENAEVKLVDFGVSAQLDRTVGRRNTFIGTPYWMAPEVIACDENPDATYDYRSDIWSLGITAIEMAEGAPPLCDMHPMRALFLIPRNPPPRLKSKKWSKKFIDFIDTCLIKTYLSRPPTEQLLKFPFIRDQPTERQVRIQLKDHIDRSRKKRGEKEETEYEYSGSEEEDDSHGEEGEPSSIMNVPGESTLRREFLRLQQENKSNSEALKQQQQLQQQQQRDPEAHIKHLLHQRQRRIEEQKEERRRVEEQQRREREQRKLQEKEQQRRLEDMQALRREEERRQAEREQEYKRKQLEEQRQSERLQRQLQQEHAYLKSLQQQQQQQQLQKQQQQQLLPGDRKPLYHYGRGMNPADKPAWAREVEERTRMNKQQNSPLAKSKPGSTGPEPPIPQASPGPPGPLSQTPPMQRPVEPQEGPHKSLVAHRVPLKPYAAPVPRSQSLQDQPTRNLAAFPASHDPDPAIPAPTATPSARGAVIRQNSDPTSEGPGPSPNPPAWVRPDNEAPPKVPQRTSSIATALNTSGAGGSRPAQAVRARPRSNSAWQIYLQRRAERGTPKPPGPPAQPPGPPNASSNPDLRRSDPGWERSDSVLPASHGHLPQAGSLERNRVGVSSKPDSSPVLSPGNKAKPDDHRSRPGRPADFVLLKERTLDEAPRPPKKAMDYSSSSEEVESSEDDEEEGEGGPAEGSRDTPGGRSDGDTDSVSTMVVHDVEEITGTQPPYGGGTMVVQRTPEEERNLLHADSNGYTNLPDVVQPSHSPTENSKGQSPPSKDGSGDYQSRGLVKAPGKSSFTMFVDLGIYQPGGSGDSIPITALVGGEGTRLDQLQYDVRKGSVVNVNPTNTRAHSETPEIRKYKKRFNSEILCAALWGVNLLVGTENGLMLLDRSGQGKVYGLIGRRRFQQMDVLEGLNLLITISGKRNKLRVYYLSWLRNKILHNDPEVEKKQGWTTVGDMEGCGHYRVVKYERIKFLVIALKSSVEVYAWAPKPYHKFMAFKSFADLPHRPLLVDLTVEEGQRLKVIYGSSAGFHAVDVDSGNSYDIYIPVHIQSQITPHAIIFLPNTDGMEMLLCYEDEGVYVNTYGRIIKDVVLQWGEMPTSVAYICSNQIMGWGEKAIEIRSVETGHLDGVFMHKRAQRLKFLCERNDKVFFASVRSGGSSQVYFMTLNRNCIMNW

[5] = Clearance in male CD1 mouse blood at 0.5 mg/kg, iv measured after 24 hrs by LC/-MS/MS analysis; format: ADME, organism-based
In short: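 Male CD1 mice received a single iv bolus of 0.5 mg/kg in 1% DMSO/99% plasma. Plasma was sampled at 2, 5, 15, 30 and 45 min and at 1, 2, 4, 6, 8 and 24 h, precipitated with ice-cold acetonitrile (1:5), and supernatants were run by LC/MS-MS. Parameters were estimated from plasma concentration data, with AUC by the log-linear trapezoidal rule.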

L-363 = assay: Antiproliferative activity against human L-363 cells assessed as cell growth inhibition incubated for 96 hrs by crystal violet staining; details: L-363, 96 h
[6] = molecular target: Phosphatidylinositol 5-phosphate 4-kinase type-2 gamma (Homo sapiens, UniProt Q8TBX8); assay: Binding affinity to PIP5K2C (unknown origin) assessed as dissociation constant
Phosphatidylinositol 5-phosphate 4-kinase type-2 gamma, sequence (Q8TBX8 whole entry): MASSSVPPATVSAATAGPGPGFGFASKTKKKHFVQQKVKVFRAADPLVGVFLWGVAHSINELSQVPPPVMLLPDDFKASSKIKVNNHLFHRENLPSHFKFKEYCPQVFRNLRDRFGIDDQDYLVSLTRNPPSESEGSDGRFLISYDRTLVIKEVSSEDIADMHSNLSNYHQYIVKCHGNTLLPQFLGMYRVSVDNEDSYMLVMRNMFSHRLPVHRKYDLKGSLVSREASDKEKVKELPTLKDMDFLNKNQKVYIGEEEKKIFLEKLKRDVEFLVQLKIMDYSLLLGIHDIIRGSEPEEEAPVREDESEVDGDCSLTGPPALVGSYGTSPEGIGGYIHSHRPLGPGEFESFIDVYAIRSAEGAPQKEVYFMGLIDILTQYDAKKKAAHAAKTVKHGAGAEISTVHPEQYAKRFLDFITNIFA

[7] = Oral bioavailability in female NMRI mouse plasma at 1 mg/kg measured after 24 hrs by LC/-MS/MS analysis
[8] = Clearance in male Wistar rat blood at 0.5 mg/kg, iv measured after 24 hrs by LC/-MS/MS analysis; format: ADME, organism-based
LoVo = assay: Antiproliferative activity against human LoVo cells assessed as cell growth inhibition incubated for 96 hrs by crystal violet staining
Caco-2 = assay: Antiproliferative activity against human Caco-2 cells assessed as cell growth inhibition incubated for 96 hrs by crystal violet staining; details: Caco-2, 96 h
A673 = assay: Antiproliferative activity against human A673 cells assessed as cell growth inhibition incubated for 96 hrs by MTS assay; format: functional, cell-based; details: A673, 96 h
NCI-H526 = assay: Antiproliferative activity against human NCI-H526 cells assessed as cell growth inhibition incubated for 96 hrs by MTS assay; format: functional, cell-based; details: NCI-H526, 96 h
[9] = molecular target: Mitogen-activated protein kinase 8 (Homo sapiens, UniProt P45983); assay: Binding affinity to JNK1 (unknown origin) assessed as dissociation constant
Mitogen-activated protein kinase 8, sequence (P45983 whole entry): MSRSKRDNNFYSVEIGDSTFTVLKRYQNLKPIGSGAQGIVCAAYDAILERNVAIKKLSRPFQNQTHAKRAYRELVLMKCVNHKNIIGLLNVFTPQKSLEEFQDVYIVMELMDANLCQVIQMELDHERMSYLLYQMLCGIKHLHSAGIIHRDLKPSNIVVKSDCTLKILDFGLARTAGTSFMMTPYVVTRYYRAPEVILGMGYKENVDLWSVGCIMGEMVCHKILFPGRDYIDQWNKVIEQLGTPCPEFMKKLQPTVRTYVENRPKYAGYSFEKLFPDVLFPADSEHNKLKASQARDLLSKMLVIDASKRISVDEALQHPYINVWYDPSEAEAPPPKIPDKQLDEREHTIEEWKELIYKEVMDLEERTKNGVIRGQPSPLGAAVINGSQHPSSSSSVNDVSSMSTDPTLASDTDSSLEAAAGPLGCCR

HT1197 = assay: Antiproliferative activity against human HT1197 cells assessed as cell growth inhibition incubated for 96 hrs by MTS assay; format: functional, cell-based; details: HT1197, 96 h
[10] = Tmax in female NMRI mouse plasma at 1 mg/kg, po measured after 24 hrs by LC/-MS/MS analysis
NCI-H1155 = assay: Antiproliferative activity against human NCI-H1155 cells assessed as cell growth inhibition incubated for 96 hrs by crystal violet staining; details: NCI-H1155, 96 h
RD = assay: Antiproliferative activity against human RD cells assessed as cell growth inhibition incubated for 96 hrs by MTS assay; format: functional, cell-based
[11] = molecular target: Mast/stem cell growth factor receptor Kit (Homo sapiens, UniProt P10721); assay: Binding affinity to KIT (unknown origin) assessed as dissociation constant
Mast/stem cell growth factor receptor Kit, sequence (P10721 whole entry): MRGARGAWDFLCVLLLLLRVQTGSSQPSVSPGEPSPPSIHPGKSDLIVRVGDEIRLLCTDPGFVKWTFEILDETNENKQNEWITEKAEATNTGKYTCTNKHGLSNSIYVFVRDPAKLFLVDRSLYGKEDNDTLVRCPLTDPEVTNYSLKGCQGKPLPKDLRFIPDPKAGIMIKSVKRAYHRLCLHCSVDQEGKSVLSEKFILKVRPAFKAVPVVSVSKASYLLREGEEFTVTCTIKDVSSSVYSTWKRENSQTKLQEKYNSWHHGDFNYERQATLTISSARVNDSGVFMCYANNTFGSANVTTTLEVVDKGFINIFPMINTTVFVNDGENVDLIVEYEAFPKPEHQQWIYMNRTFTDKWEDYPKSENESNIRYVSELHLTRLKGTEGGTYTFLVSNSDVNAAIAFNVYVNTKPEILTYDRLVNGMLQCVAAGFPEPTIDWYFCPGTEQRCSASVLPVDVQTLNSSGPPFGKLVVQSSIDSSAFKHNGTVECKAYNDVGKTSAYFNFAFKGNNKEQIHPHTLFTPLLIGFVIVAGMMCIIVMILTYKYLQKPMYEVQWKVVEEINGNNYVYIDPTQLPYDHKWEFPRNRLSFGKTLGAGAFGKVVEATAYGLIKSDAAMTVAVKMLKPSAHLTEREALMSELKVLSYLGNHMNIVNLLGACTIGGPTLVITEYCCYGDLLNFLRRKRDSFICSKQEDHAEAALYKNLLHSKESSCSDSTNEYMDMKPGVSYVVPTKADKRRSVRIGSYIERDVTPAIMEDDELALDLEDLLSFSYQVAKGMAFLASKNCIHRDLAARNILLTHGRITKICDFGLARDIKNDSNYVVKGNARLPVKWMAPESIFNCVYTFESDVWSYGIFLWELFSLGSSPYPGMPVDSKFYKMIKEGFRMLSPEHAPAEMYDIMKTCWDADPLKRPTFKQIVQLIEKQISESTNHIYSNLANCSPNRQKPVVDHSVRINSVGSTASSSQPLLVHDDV

NCI-H23 = assay: Antiproliferative activity against human NCI-H23 cells assessed as cell growth inhibition incubated for 96 hrs by crystal violet staining; details: NCI-H23, 96 h
OCI-LY19 = assay: Antiproliferative activity against human OCILY19 cells assessed as cell growth inhibition incubated for 96 hrs by MTS assay; format: functional, cell-based; details: OCI-LY19, 96 h
MDA-MB-231 = assay: Antiproliferative activity against human MDA-MB-231 cells assessed as cell growth inhibition incubated for 96 hrs by MTS assay; format: functional, cell-based; details: MDA-MB-231, 96 h
RKO = assay: Antiproliferative activity against human TP53 mutant RKO cells assessed as cell growth inhibition incubated for 96 hrs by crystal violet staining

COc1cc(S(C)(=O)=O)ccc1Nc1nc2ccc(-c3ccc(NC(=O)[C@H](C)c4ccc(F)cc4)cc3)cn2n1 [BAY-1161909]
IC50 (Caov-3 cell line): 98 nM
Tmax [1]: 4 h
IC50 [2]: 200 nM
IC50 (HT-29): 100 nM
IC50 (A-375): 100 nM
IC50 (SiHa): 610 nM
Kd [3]: 40000 nM
MED [4]: 40%
IC50 (KU-19-19): 86 nM
IC50 (NCI-H647): 570 nM
IC50 (NCI-H1299): 120 nM
IC50 (FaDu): 270 nM
IC50 (SK-N-AS): 97 nM
Kd (Misshapen-like kinase 1): 40000 nM
clearance [5]: 11.5 mL/min/kg
IC50 (L-363): 32 nM
Kd [6]: 280 nM
bioavailability [7]: 59%
clearance [8]: 3.17 mL/min/kg
IC50 (LoVo): 95 nM
IC50 (Caco-2): 1800 nM
IC50 (A673): 93 nM
IC50 (NCI-H526): 100 nM
Kd [9]: 240 nM
IC50 (HT1197): > 3000 nM
Tmax [10]: 4 h
IC50 (NCI-H1155): 1400 nM
IC50 (RD): 260 nM
Kd [11]: 370 nM
IC50 (NCI-H23): 91 nM
IC50 (OCI-LY19): 61 nM
IC50 (MDA-MB-231): 110 nM
IC50 (RKO): 48 nM
